# From BindingDB's records for doi:10.1016/j.bmcl.2014.05.064 (The University of Tokyo, 2014)
# Molecular target: T1, NPC intracellular cholesterol transporter 1 [I1061T] (Homo sapiens, UniProt O15118, I1061T)
# T1 construct: gene NPC1
# Test: Binding affinity to FLAG/tGFP-tagged NPC1 I1061T mutant (unknown origin) expressed in HEK293 cells assessed as localization after 24 hrs by fluorescence microscopy
# In short: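 HEK293 cells stably expressing NPC1 I1061T-tGFP were exposed to compound for 24 h, fixed, and nuclei stained with Hoechst 33342. In the images, each cell was scored by tGFP pattern: ER 0, mixed ER+vesicle 0.5, vesicular 1. Scores were averaged to give the vesicular-localization percentage, and EC50 was taken from concentration-response. Data are mean ± standard deviation of three independent experiments.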
# T1 sequence (O15118 23-1278 I1061T limits assumed): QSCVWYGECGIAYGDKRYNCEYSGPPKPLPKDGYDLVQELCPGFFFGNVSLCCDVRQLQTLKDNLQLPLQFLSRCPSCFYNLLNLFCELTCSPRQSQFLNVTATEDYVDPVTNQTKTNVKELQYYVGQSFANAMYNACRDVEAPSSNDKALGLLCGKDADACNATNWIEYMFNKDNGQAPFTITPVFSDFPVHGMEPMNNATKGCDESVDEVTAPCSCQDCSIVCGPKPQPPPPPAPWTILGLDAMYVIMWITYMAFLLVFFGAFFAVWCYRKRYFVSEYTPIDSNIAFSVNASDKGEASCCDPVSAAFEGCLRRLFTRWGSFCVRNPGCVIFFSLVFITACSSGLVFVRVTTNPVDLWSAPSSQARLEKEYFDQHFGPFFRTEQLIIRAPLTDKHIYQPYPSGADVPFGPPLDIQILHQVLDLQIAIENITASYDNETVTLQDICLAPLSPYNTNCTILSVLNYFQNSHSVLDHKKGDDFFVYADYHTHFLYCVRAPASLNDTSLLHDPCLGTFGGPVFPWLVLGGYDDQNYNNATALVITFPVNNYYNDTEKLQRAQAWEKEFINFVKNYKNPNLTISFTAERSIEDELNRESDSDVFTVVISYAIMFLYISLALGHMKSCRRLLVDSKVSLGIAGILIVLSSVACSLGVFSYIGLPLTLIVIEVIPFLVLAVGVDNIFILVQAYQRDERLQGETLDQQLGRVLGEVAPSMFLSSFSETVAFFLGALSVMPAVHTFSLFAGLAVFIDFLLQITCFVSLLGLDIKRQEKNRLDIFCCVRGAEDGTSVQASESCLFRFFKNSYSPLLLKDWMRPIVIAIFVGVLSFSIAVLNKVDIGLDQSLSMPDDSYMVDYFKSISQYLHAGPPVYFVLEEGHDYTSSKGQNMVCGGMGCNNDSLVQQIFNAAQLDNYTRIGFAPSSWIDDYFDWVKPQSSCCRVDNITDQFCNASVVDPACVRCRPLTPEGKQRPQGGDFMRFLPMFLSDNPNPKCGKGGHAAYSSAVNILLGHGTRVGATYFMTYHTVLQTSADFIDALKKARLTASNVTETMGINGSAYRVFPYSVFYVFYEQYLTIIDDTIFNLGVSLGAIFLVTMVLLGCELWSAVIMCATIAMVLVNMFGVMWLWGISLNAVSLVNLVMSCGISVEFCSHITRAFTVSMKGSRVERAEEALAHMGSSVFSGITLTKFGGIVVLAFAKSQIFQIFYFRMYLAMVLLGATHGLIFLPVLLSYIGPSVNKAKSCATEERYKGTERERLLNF
row,Structure (SMILES),EC50 [µM]
1,C[C@H](CNC(=O)c1cc(C(F)(F)F)cc(C(F)(F)F)c1)[C@H]1CC[C@H]2[C@@H]3C[C@@H](O)[C@@]4(O)C[C@@H](OCC(=O)N5CCOCC5)CC[C@]4(C)[C@H]3CC[C@]12C,0.086
2,CC(C)CCC[C@@H](C)[C@H]1CC[C@H]2[C@@H]3C[C@@H](O)[C@@]4(O)C[C@@H](OCC(=O)N5CCOCC5)CC[C@]4(C)[C@H]3CC[C@]12C,0.15
3,CC(C)CCC[C@@H](C)[C@H]1CC[C@H]2[C@@H]3C(=O)C=C4C[C@@H](OCC(=O)N5CCOCC5)CC[C@]4(C)[C@H]3CC[C@]12C,0.29
4,CC(C)CCC[C@@H](C)[C@H]1CC[C@H]2[C@@H]3[C@@H](O)C=C4C[C@@H](OCC(=O)N5CCOCC5)CC[C@]4(C)[C@H]3CC[C@]12C,0.36
5,CC[C@H](/C=C/[C@@H](C)[C@H]1CC[C@H]2[C@@H]3C[C@@H](O)[C@@]4(O)C[C@@H](OCC(=O)N5CCOCC5)CC[C@]4(C)[C@H]3CC[C@]12C)C(C)C,0.36
6,CC(C)C(=O)NC[C@@H](C)[C@H]1CC[C@H]2[C@@H]3C[C@@H](O)[C@@]4(O)C[C@@H](OCC(=O)N5CCOCC5)CC[C@]4(C)[C@H]3CC[C@]12C,0.37
7,CC(C)CCC[C@@H](C)[C@H]1CC[C@H]2[C@@H]3C[C@@H](O)[C@@]4(O)C[C@@H](OCC(=O)N(CCO)CCO)CC[C@]4(C)[C@H]3CC[C@]12C,0.56
8,CC(C)CCC[C@@H](C)[C@H]1CC[C@H]2[C@@H]3C[C@@H](O)[C@@]4(O)C[C@@H](OCC(N)=O)CC[C@]4(C)[C@H]3CC[C@]12C,0.84
9,C[C@H](CCCC(C)(C)O)[C@H]1CC[C@H]2[C@@H]3CC=C4C[C@@H](OCC(=O)N5CCOCC5)CC[C@]4(C)[C@H]3CC[C@]12C,0.88
10,CC(C)CCC[C@@H](C)[C@H]1CC[C@H]2[C@@H]3C[C@@H](O)[C@@]4(O)C[C@@H](OCCN5CCOCC5)CC[C@]4(C)[C@H]3CC[C@]12C,1
11,C[C@H](CCCC(C)(C)O)[C@H]1CC[C@H]2[C@@H]3CC=C4C[C@@H](OCC(=O)N(C)C)CC[C@]4(C)[C@H]3CC[C@]12C,1.4
12,C[C@H](CCCC(C)(C)O)[C@H]1CC[C@H]2[C@@H]3C(=O)C=C4C[C@@H](O)CC[C@]4(C)[C@H]3CC[C@]12C,1.5
13,CC(C)CCC[C@@H](C)[C@H]1CC[C@H]2[C@@H]3CC(=O)[C@@]4(O)C[C@@H](O)CC[C@]4(C)[C@H]3CC[C@]12C,1.7
14,C[C@H](CCCC(C)(C)O)[C@H]1CC[C@H]2[C@@H]3C[C@@H](O)[C@@]4(O)C[C@@H](O)CC[C@]4(C)[C@H]3CC[C@]12C,1.7
15,CCN(CC)C(=O)CC[C@@H](C)[C@H]1CC[C@H]2[C@@H]3CC=C4C[C@@H](O)CC[C@]4(C)[C@H]3CC[C@]12C,1.7
16,CC(C)CCC[C@@H](C)[C@H]1CC[C@H]2[C@@H]3C[C@@H](O)[C@@]4(O)C[C@@H](OCC(=O)N5CCCCC5)CC[C@]4(C)[C@H]3CC[C@]12C,1.8
17,C[C@H](CCCC(C)(C)O)[C@H]1CC[C@H]2[C@@H]3[C@@H](O)C=C4C[C@@H](O)CC[C@]4(C)[C@H]3CC[C@]12C,1.9

row,Structure (SMILES),EC50 [µM]
1,CC(C)CCC[C@@H](C)[C@H]1CC[C@H]2[C@@H]3[C@@H](O)C=C4C[C@@H](OCCO)CC[C@]4(C)[C@H]3CC[C@]12C,3.4
2,C[C@H](CCCC(C)(C)O)[C@H]1CC[C@H]2[C@@H]3CCC4=CC(=O)CC[C@]4(C)[C@H]3CC[C@]12C,4
3,CCN(CC)C(=O)CO[C@H]1CC[C@@]2(C)C(=CC[C@H]3[C@@H]4CC[C@H]([C@H](C)CCCC(C)(C)O)[C@@]4(C)CC[C@@H]32)C1,4.8
4,CC(C)CCC[C@@H](C)[C@H]1CC[C@H]2[C@@H]3[C@@H](O)C=C4C[C@@H](OC(=O)N5CCOCC5)CC[C@]4(C)[C@H]3CC[C@]12C,6.1
5,C[C@H](CNC(=O)N(C)C)[C@H]1CC[C@H]2[C@@H]3C[C@@H](O)[C@@]4(O)C[C@@H](OCC(=O)N5CCOCC5)CC[C@]4(C)[C@H]3CC[C@]12C,6.8
6,CCN(CC)CCO[C@H]1CC[C@@]2(C)C(=CC[C@H]3[C@@H]4CC[C@H]([C@H](C)CCCC(C)(C)O)[C@@]4(C)CC[C@@H]32)C1,9.9
7,C[C@H](COc1cc(C(F)(F)F)cc(C(F)(F)F)c1)[C@H]1CC[C@H]2[C@@H]3C[C@@H](O)[C@@]4(O)C[C@@H](OCC(=O)N5CCOCC5)CC[C@]4(C)[C@H]3CC[C@]12C,> 10
8,CC(C)CCC[C@@H](C)[C@H]1CC[C@H]2[C@@H]3CC(=O)[C@H]4C[C@@H](O)CC[C@]4(C)[C@H]3CC[C@]12C [5alpha-CHOLESTAN-3beta-OL-6-ONE],3.4
9,"C[C@H](CCCC(C)(C)O)[C@H]1CC[C@H]2[C@@H]3CC=C4C[C@@H](O)CC[C@]4(C)[C@H]3CC[C@]12C [(1S,2R,5S,10S,11S,14R,15R)-14-[(2R)-6-hydroxy-6-methylheptan-2-yl]-2,15-dimethyltetracyclo[8.7.0.0^{2,7}.0^{11,15}]heptadec-7-en-5-ol]",3.3
10,"CC(C)CC[C@H](O)[C@@H](C)[C@H]1CC[C@H]2[C@@H]3CC=C4C[C@@H](O)CC[C@]4(C)[C@H]3CC[C@]12C [(1S,2R,5S,10S,11S,14R,15S)-14-[(2S,3S)-3-hydroxy-6-methylheptan-2-yl]-2,15-dimethyltetracyclo[8.7.0.0^{2,7}.0^{11,15}]heptadec-7-en-5-ol]",2.9
11,"C[C@H](CCC(=O)N(C)C)[C@H]1CC[C@H]2[C@@H]3CC=C4C[C@@H](O)CC[C@]4(C)[C@H]3CC[C@]12C [(4R)-4-[(1S,2R,5S,10S,11S,14R,15R)-5-hydroxy-2,15-dimethyltetracyclo[8.7.0.0^{2,7}.0^{11,15}]heptadec-7-en-14-yl]-N,N-dimethylpentanamide]",3.1
12,CC(C)CCC[C@@H](C)[C@H]1CC[C@H]2[C@@H]3C[C@@H](O)[C@@]4(O)C[C@@H](O)CC[C@]4(C)[C@H]3CC[C@]12C [CHEBI:28082],1.7
13,CC(C)CCC[C@@H](C)[C@H]1CC[C@H]2[C@@H]3[C@@H](O)C=C4C[C@@H](O)CC[C@]4(C)[C@H]3CC[C@]12C [CHEBI:42989],3.4
14,CC(C)CCC[C@@H](C)[C@H]1CC[C@H]2[C@@H]3C(=O)C=C4C[C@@H](O)CC[C@]4(C)[C@H]3CC[C@]12C [CHEBI:64294],8.7
15,"CC(C)CCC[C@@H](C)[C@H]1CC[C@H]2[C@@H]3CC[C@@]4(O)[C@@H](O)[C@@H](O)CC[C@]4(C)[C@H]3CC[C@]12C [Cholestane-3b,4b,5a-triol]",4.3
16,C[C@]12CC[C@H](O)CC1=CC[C@@H]1[C@@H]2CC[C@]2(C)C(=O)CC[C@@H]12 [Prasterone],> 10
